Experimental data taken from PMC2926617 (Nucleic Acids Research, 2010).
Where a chain is given by its changes, count along the chain named. Where two headings read alike, the source gives them in different places.

T1: CarS (Myxococcus xanthus, UniProt Q06911)
T1 sequence (Q06911 1-111): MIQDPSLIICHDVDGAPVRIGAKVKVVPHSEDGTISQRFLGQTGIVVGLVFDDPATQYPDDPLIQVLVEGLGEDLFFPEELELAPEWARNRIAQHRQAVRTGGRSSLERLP

B1: CarS antirepressor (natural protein, Myxococcus xanthus, UniProt Q06911 1-111, looked up)
chain: T1 sequence (Q06911 1-111)
B2: CarS: antirepressor of Myxococcus xanthus (protein)
chain: T1 sequence (Q06911 1-111)
modifications: left off: H6, end not stated, cleaved
B3: CarA R15 to A: CarA with R15 mutated to A (ref 10) (protein, UniProt Q50899 1-288, looked up, variant R15A)
HTH-type transcriptional …: MTLRIRTIARMTGIAEATLRAWERRYGFPRPLRSEGNNYRVYSREEVEAVRRVARLIQEEGLSVSEAIAQVKTEPPREQPEAERLRERFWSSVGALEGDEVTRVLDDAQTVMDVEAYCDGFLLPLLREMGVRLDVAREHLASALIRQRLRQVYDALSPAPAGPRALLACPSGDHHEGGLLVLGIHLKRKGWRVTMLGADTPAAALQGACVQVRPDVVALSFVRARAPEEFASVLEDALRACAPFPVVVGGLGAREHLKAIFSLGAQYAESSEELVAIWNQVRNAQNRP
B4: R20′ to A: CarA with R20 mutated to A (ref 10) (protein, UniProt Q50899 1-288, looked up, variant R20A)
HTH-type transcriptional …: B3 HTH-type transcriptional … with A15R, R20A
B5: CarHNt: CarH N-terminal DNA-binding domain (protein)
chain: MAERTYRINIAAELAGVRVELIRAWERRYGVLTPRRTPAGYRAYTDRDVAVLKQLKRLTDEGVAISEAAKLLPQLMEGLE
modifications: left off: H6, end not stated, cleaved
B6: CarS1, functional truncated form of CarS (lacking the last 25 residues) (domain or fragment)
chain: MIQDPSLIICHDVDGAPVRIGAKVKVVPHSEDGTISQRFLGQTGIVVGLVFDDPATQYPDDPLIQVLVEGLGEDLFFPEELELAPE
B7: CarANt, N-terminal DNA-binding domain of CarA (domain or fragment, Myxococcus xanthus)
chain: MTLRIRTIARMTGIREATLRAWERRYGFPRPLRSEGNNYRVYSREEVEAVRRVARLIQEEGLSVSEAIAQVKTEPPRE

Assays:
[1] = biological target: T1, CarS; assay: ITC titration with CarS; assay type: binding
[2] = biological target: CHP01, CarHNt peptide equivalent to P01 (Myxococcus xanthus); assay: ITC
[3] = biological target: P01, CarA α2 peptide (α2 segment plus the subsequent eight C-terminal residues) (Myxococcus xanthus); assay: ITC
[4] = biological target: P02, CarA α2 peptide (α2 only) (Myxococcus xanthus); assay: ITC
[5] = biological target: B7; assay: ITC
[6] = Analytical gel filtration of pure proteins; assay type: physicochemical; conditions: Superdex200, 50 mM phosphate pH 7.5, 2 mM β-mercaptoethanol
Summary of the method: (§1)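 Superdex200 analytical size-exclusion HPLC in 50 mM phosphate pH 7.5, 2 mM β-mercaptoethanol and the required NaCl. Samples were 10–50 µM pure protein, or CarNt or CarHNt mixed with CarS or variant at equivalent concentrations. Flow was 0.4 ml/min with detection at 280, 235 and 220 nm. Peak fractions were identified by SDS–PAGE. Mr was taken from elution volume via log Mr = 7.64 – 0.209 Ve.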

[7] = system: CarA; assay: Yeast two-hybrid interaction with CarA; assay type: cell-based, Myxococcus xanthus; conditions: 30°C
Summary of the method: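 Yeast EGY48 carrying lacZ reporter pSH18-34 was cotransformed (lithium acetate) with LexA–CarA and B42–CarS or variant fusions. Equal-density cultures were spotted on galactose or glucose (basal fusion expression) plates with leucine, grown 1 day at 30°C, then overlaid with X-Gal agarose for 2–3 h (Gal) or ≥7 h (Glu). Interaction was scored by blue colour; single-hybrid cells served as controls.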

[8] = system: CarANt; assay: Analytical gel filtration, complex formation with CarANt; assay type: binding, Myxococcus xanthus
Summary of the method: as §1

[9] = biological target: T1, CarS; conditions: cited from earlier work
[10] = biological target: T1, CarS; assay: Analytical gel filtration, complex formation with CarS; assay type: binding; conditions: Superdex200, pH 7.5, mixture with CarS
Summary of the method: as §1

[11] = system: CarA or CarH N-terminal domain; conditions: cited from earlier work
[12] = biological target: P01, CarA α2 peptide (α2 segment plus the subsequent eight C-terminal residues) (Myxococcus xanthus); assay: ITC; remark: listed apart in the source
[13] = biological target: P01, CarA α2 peptide (α2 segment plus the subsequent eight C-terminal residues) (Myxococcus xanthus); assay: ITC; remark: listed apart in the source
[14] = biological target: P01, CarA α2 peptide (α2 segment plus the subsequent eight C-terminal residues) (Myxococcus xanthus); assay: ITC; remark: listed apart in the source
[15] = biological target: B1; assay: ITC

For Ac-GVRVELIRAWERRYGVLTPRRTP-NH2 [CHP01], the Kd [1] was 690 ± 140 nM, the “ITC heat change / binding” value ([1]; ITC with CarS, pH 7.5) was “bind tightly to CarS, but with a KD somewhat higher than for P01” and the “N (binding stoichiometry)” value ([1]; ITC, CarS, 25 °C, pH 7.5, 100 mM NaCl, 50 mM phosphate, 2 mM β-mercaptoethanol, 0.05% sodium azide, 20 µM CarANt or peptide titrated with 0.22 mM CarS, average of at least two independent titrations) was 0.91 ± 0.01. It also gave a ΔH ([1]; ITC, CarS, 25 °C, pH 7.5, 100 mM NaCl, 50 mM phosphate, average of at least two independent titrations) of −7.15 ± 0.17 kcalmol^−1.

For B1, the Kd [2] was 690 nM, the dH [2] was -7.15 kcalmol^−1 and the stoichiometry N [2] was 0.91. It also gave a Kd [3] of 150 nM, a dH [3] of -11.7 kcalmol^−1 and a stoichiometry N [3] of 0.93. For the same molecule, the Kd [4] was 300 nM, the dH [4] was -12 kcalmol^−1 and the stoichiometry N [4] was 1.07. The dH [5] was -9.24 ± 0.02 kcalmol^−1 and the “stoichiometry N” value [5] was 0.94 ± 0.01.

For B2, the “Apparent Mr of pure protein” value [6] was 15.1 ± 0.8 kDa, the “Two-hybrid blue color, galactose plates” value ([7]; galactose plates, X-gal overlay) was “turned blue within two hours” and the “Two-hybrid blue color, glucose plates” value ([7]; glucose plates (basal B42-fusion expression), X-gal 7–24 h) was “blue color”. The “Apparent Mr of complex/peak in mixture with CarANt” value ([8]; Superdex200, 50 mM phosphate pH 7.5, 2 mM β-mercaptoethanol, mixture with CarANt) was 30 ± 2 kDa and the “Complex formation with CarANt” value ([8]; Superdex200, pH 7.5, mixture with CarANt) was “formed a stable 1:1 complex”.

For B3, the “Interaction of CarA variant with CarS” value [9] is given as “CarS-binding was not impaired”.

For B4, the “Interaction of CarA variant with CarS” value [9] is given as “no apparent impairment in interactions with CarS”.

In the case of B5, the “Apparent Mr of complex with CarS” value [10] is reported as “≈ 35 kDa” and the “Complex formation with CarS” value [10] is reported as “forms a 1:1 complex”.

For B6, the Complex formation stoichiometry [11] is given as “forms a 1:1 complex”, the Kd [12] is given as 270 nM and the dH [12] is given as -14.4 kcalmol^−1. The stoichiometry N [12] was 0.89, the Kd [13] was 175 nM and the dH [13] was -5.7 kcalmol^−1. For the same molecule, the stoichiometry N [13] was 0.93, the Kd [3] was 150 nM and the dH [3] was -8.46 kcalmol^−1. It also gave a stoichiometry N [3] of 0.92, a Kd [4] of 490 nM and a dH [4] of -7.6 kcalmol^−1. For the same molecule, the stoichiometry N [4] was 0.97, the Kd [14] was 200 nM and the dH [14] was -10.9 kcalmol^−1. It also gave a stoichiometry N [14] of 0.89.

For B7, the Kd [15] was 12 ± 3 nM.
